A value given as a limit tells only on which side of the number the result lay.

We go through 33 compounds from ChEMBL document CHEMBL3351532, “In vitro antiplasmodial and cytotoxic activities of asymmetrical pyridinium derivatives” (Eur J Med Chem, 2014).

One data set has as its system Plasmodium falciparum. The data set is described as follows: Antiplasmodial activity against Plasmodium falciparum 3D7 infected in human erythrocytes assessed as parasite growth inhibition after 72 hrs by SYBR Green I dye based fluorescence assay. It counts as functional, organism-based. Conditions: 3D7, 72 h. The method, boiled down:
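P. falciparum 3D7, sorbitol-synchronized, in O+ human erythrocytes at 5% hematocrit and 0.5% parasitemia. Medium: RPMI 1640 with 2% human serum, 0.5% Albumax II and 0.2% NaHCO3, at 37 °C in 5% CO2. Triplicate serial dilutions, 0.001% final DMSO, 80 nM chloroquine as positive control, 72 h. SYBR Green I lysis for 1 h in the dark (ex 485/em 530 nm). IC50 by nonlinear regression of counts against log concentration.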

A short description of data set [1]: Cytotoxicity against rat L6 cells after 72 hrs by alamar blue assay. The data set is classed as cell-based. The procedure, abridged: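 Rat L6 skeletal myoblasts plated at 50,000 cells/well in RPMI 1640 with L-glutamine and 10% FBS, left to adhere 3 h, then exposed to serial dilutions for 72 h. Alamar Blue added for 2 h at 37 °C, fluorescence read at ex 536/em 588 nm. TC50 taken as the concentration halving fluorescence relative to inhibitor-free wells.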

Data set [2] in a line: Selectivity index, ratio of CC50 for rat L6 cells to IC50 for Plasmodium falciparum 3D7. It counts as functional.

For orientation: IC50 means the point on the concentration scale where inhibition reaches its midpoint. Take `Nc1ncn(Cc2ccc(CCc3ccc(C[n+]4ccc(N5CCCC5)cc4)cc3)cc2)c2ncnc1-2`: the IC50 with Plasmodium falciparum worked out at 0.21 µM.

On to `CN(c1ccc(Cl)cc1)c1cc[n+](Cc2ccc(C[n+]3ccc(N4CCCC4)cc3)cc2)cc1`, for which the IC50 in the data set with Plasmodium falciparum came to 0.092 µM.

Consider `Nc1ncn(Cc2ccc(CCCCc3ccc(C[n+]4ccc(N5CCCC5)cc4)cc3)cc2)c2ncnc1-2`, for which, in the data set with Plasmodium falciparum, the IC50 came to 0.084 µM.

For `Nc1ncnc2c1ncn2Cc1ccc(CCc2ccc(C[n+]3ccc(N4CCCC4)cc3)cc2)cc1`, the IC50 in the data set on Plasmodium falciparum was found to be 0.093 µM.

As a reminder, the CC50 is the concentration at which the toxic effect on the cells reaches its halfway point. As for `CN(C)c1cc[n+](Cc2ccc(CCc3ccc(C[n+]4ccc(N5CCCC5)cc4)cc3)cc2)cc1.[Br-].[Br-]`, the IC50 in the data set with Plasmodium falciparum is 0.003 µM. Also, in data set [1], the CC50 at 72 h worked out at 0.123 µg/mL. Besides, in data set [2], the “Ratio CC50/IC50” value was found to be 58.6.

In the case of `CN(c1ccc(Cl)cc1)c1cc[n+](Cc2ccc(CCCCc3ccc(C[n+]4ccc(N5CCCC5)cc4)cc3)cc2)cc1`, in the data set on Plasmodium falciparum, the IC50 was determined as 0.037 µM.

With `CN(C)c1cc[n+](Cc2ccc(CCc3ccc(C[n+]4ccc(N(C)c5ccc(Cl)cc5)cc4)cc3)cc2)cc1.[Br-].[Br-]`, the IC50 with Plasmodium falciparum stood at 0.005 µM. In data set [1], this compound displayed a CC50 at 72 h of 0.1 µg/mL. The “Ratio CC50/IC50” value in data set [2] worked out at 28.6.

Consider `Nc1ncnc2c1ncn2Cc1ccc(-c2ccc(C[n+]3ccc(N4CCCC4)cc3)cc2)cc1`, for which the IC50 with Plasmodium falciparum amounted to 0.191 µM.

`CN(C)c1cc[n+](Cc2ccc(-c3ccc(Cn4cnc5c(SCc6ccccc6)ncnc54)cc3)cc2)cc1`: the IC50 in the data set on Plasmodium falciparum worked out at 3.22 µM.

Turning to `CN(C)c1cc[n+](Cc2ccc(-c3ccc(C[n+]4ccc(N(C)c5ccc(Cl)cc5)cc4)cc3)cc2)cc1.[Br-].[Br-]`, the IC50 in the data set on Plasmodium falciparum stood at 0.007 µM. The compound further registered a CC50 at 72 h in data set [1] of 0.122 µg/mL. Besides, in data set [2], the “Ratio CC50/IC50” value came out at 24.4.

`CN(C)c1cc[n+](Cc2ccc(C[n+]3ccc(N(C)c4ccc(Cl)cc4)cc3)cc2)cc1`: in the data set with Plasmodium falciparum, the IC50 turned out to be 0.066 µM.

As for `CN(C)c1cc[n+](Cc2ccc(C[n+]3ccc(N4CCCC4)cc3)cc2)cc1`, the IC50 in the data set on Plasmodium falciparum came to 0.094 µM.

Turning to `CN(c1ccc(Cl)cc1)c1cc[n+](Cc2ccc(CCc3ccc(C[n+]4ccc(N5CCCC5)cc4)cc3)cc2)cc1`, the IC50 in the data set with Plasmodium falciparum was found to be 0.031 µM.

Take `CN(C)c1cc[n+](Cc2ccc(CCCCc3ccc(C[n+]4ccc(N5CCCC5)cc4)cc3)cc2)cc1.[Br-].[Br-]`: in the data set with Plasmodium falciparum, the IC50 came out at 0.002 µM. This compound also returned a CC50 at 72 h in data set [1] of 0.012 µg/mL. For the same compound, in data set [2], the “Ratio CC50/IC50” value is on record as 8.6.

With `CN(C)c1cc[n+](Cc2ccc(-c3ccc(C[n+]4ccc(N5CCCC5)cc4)cc3)cc2)cc1.[Br-].[Br-]`, in the data set with Plasmodium falciparum, the IC50 turned out to be 0.003 µM. Moreover, the CC50 at 72 h in data set [1] amounted to 5.1 µg/mL. Further, the “Ratio CC50/IC50” value in data set [2] came out at 3187.5.

Consider `Nc1ncnc2c1ncn2Cc1ccc(CCCCc2ccc(C[n+]3ccc(N4CCCC4)cc3)cc2)cc1`, for which the IC50 with Plasmodium falciparum turned out to be 0.46 µM.

In the case of `c1ccc(CSc2ncnc3c2ncn3Cc2ccc(C[n+]3ccc(N4CCCC4)cc3)cc2)cc1`, the concentration for half-maximal inhibition (IC50) in the data set with Plasmodium falciparum came to 0.411 µM.

Turning to `c1ccc(CSc2ncnc3c2ncn3Cc2ccc(-c3ccc(C[n+]4ccc(N5CCCC5)cc4)cc3)cc2)cc1`, the IC50 in the data set with Plasmodium falciparum was 0.119 µM.

`CN(C)c1cc[n+](Cc2ccc(CCCCc3ccc(C[n+]4ccc(N(C)c5ccc(Cl)cc5)cc4)cc3)cc2)cc1`: in the data set with Plasmodium falciparum, the IC50 was found to be 0.045 µM.

As to `CN(C)c1cc[n+](Cc2ccc(CCc3ccc(Cn4cnc5c(SCc6ccccc6)ncnc54)cc3)cc2)cc1`, the IC50 in the data set with Plasmodium falciparum turned out to be 0.092 µM.

`CN(C)c1cc[n+](Cc2ccc(Cn3cnc(N)c4ncnc3-4)cc2)cc1`: in the data set on Plasmodium falciparum, the IC50 is > 22.7 µM.

As for `CN(C)c1cc[n+](Cc2ccc(CCCCc3ccc(Cn4cnc5c(SCc6ccccc6)ncnc54)cc3)cc2)cc1`, the IC50 in the data set on Plasmodium falciparum came out at 0.5 µM.

Consider `CN(C)c1cc[n+](Cc2ccc(CCc3ccc(Cn4cnc5c(N)ncnc54)cc3)cc2)cc1`, for which the IC50 in the data set with Plasmodium falciparum was found to be 0.191 µM.

`Nc1ncnc2c1ncn2Cc1ccc(C[n+]2ccc(N3CCCC3)cc2)cc1`: the IC50 in the data set on Plasmodium falciparum was determined as 6.43 µM.

`c1ccc(CSc2ncnc3c2ncn3Cc2ccc(CCc3ccc(C[n+]4ccc(N5CCCC5)cc4)cc3)cc2)cc1`: in the data set with Plasmodium falciparum, the IC50 turned out to be 0.149 µM.

For `CN(c1ccc(Cl)cc1)c1cc[n+](Cc2ccc(-c3ccc(C[n+]4ccc(N5CCCC5)cc4)cc3)cc2)cc1`, the IC50 in the data set with Plasmodium falciparum was found to be 0.038 µM.

With `CN(C)c1cc[n+](Cc2ccc(CCCCc3ccc(Cn4cnc(N)c5ncnc4-5)cc3)cc2)cc1`, the IC50 in the data set on Plasmodium falciparum came to 0.93 µM.

Consider `CN(C)c1cc[n+](Cc2ccc(Cn3cnc4c(SCc5ccccc5)ncnc43)cc2)cc1`, for which, in the data set on Plasmodium falciparum, the IC50 came out at 0.122 µM.

Consider `CN(C)c1cc[n+](Cc2ccc(Cn3cnc4c(N)ncnc43)cc2)cc1`, for which, in the data set with Plasmodium falciparum, the IC50 amounted to 14.3 µM.

`CN(C)c1cc[n+](Cc2ccc(CCCCc3ccc(Cn4cnc5c(N)ncnc54)cc3)cc2)cc1`: the IC50 in the data set with Plasmodium falciparum was 0.162 µM.

In the case of `CN(C)c1cc[n+](Cc2ccc(-c3ccc(Cn4cnc(N)c5ncnc4-5)cc3)cc2)cc1`, the IC50 in the data set on Plasmodium falciparum was 0.949 µM.

As for `CN(C)c1cc[n+](Cc2ccc(-c3ccc(Cn4cnc5c(N)ncnc54)cc3)cc2)cc1`, in the data set with Plasmodium falciparum, the IC50 was 4.84 µM.

For `c1ccc(CSc2ncnc3c2ncn3Cc2ccc(CCCCc3ccc(C[n+]4ccc(N5CCCC5)cc4)cc3)cc2)cc1`, the IC50 in the data set on Plasmodium falciparum was found to be 0.054 µM.
